Published values pooled from the literature.
Compare with care: the assays were run in different laboratories. ≈ marks a conversion by molar mass, not a printed value.

`CCCN(CCS(C)(=O)=O)Cc1ccc(-c2ccc3ncnc(Nc4ccc(OCc5cccc(F)c5)c(Cl)c4)c3c2)o1` gave an EC50 of 2000 nM (Trypanosoma brucei; parasite growth).
For `CC(=O)OCCCn1c(/C=C/c2ccc(C#N)cc2)nc2ccccc2c1=O`, the MIC was > 128 µg/mL (Enterococcus faecium; microbial growth; broth dilution; NCTC7171).
`COc1cc(Nc2ncc3c(C)nc(-c4cccc(C(F)(F)F)c4)n3n2)cc(OC)c1OC` gave an EC50 of 158 nM (Trypanosoma brucei; parasite growth).
For `O=C(NCCO)c1cccc(-n2c(/C=C/c3ccc(F)cc3)nc3ccccc3c2=O)c1`, the MIC was > 128 µg/mL (Enterococcus faecium; microbial growth; broth dilution; NCTC7171).
The IC50 of `O=C(O)c1cn(C2CC2)c2cc(N3CCNCC3)c(F)cc2c1=O` is reported as 0.4 µg/mL (≈ 1.21 µM) (Mycobacterium intracellulare; microbial growth; resazurin; ATCC23068).
`C[C@@H]1[C@H](O)[C@@H](C)/C=C/C=C/C=C/C=C/C=C/C=C/C=C/[C@H](O[C@@H]2O[C@H](C)[C@@H](O)[C@H](N)[C@@H]2O)C[C@@H]2O[C@](O)(C[C@@H](O)C[C@@H](O)[C@H](O)CC[C@@H](O)C[C@@H](O)CC(=O)O[C@H]1C)C[C@H](O)[C@H]2C(=O)O` has an MFC of 2.5 µg/mL (≈ 2.71 µM) (Candida albicans; microbial killing; ATCC90028).
`N#Cc1ccc(/C=C/c2nc3ccccc3c(=O)n2-c2cccc(C(=O)NCCO)c2)cc1` has an MIC of > 128 µg/mL (Enterococcus faecium; microbial growth; broth dilution; NCTC7171).
`Nc1nonc1-c1nc2cnccc2n1C1CCCCC1` has an EC50 of 1260 nM (Trypanosoma brucei; parasite growth).
For `O=C(O)c1cn(C2CC2)c2cc(N3CCNCC3)c(F)cc2c1=O`, the IC50 was 0.3 µg/mL (≈ 0.905 µM) (Mycobacterium intracellulare; microbial growth; ATCC23068).
